# According to ChEMBL document CHEMBL4689842, “EUbOPEN Chemogenomics Library wave 1” (2021):
# Tested on: U2OS
# Assay: Multiplex assay against U2OS
# Assay type: toxicity, cell-based
# Conditions: human
# Outline: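 Tubulin, mitochondrial-mass and membrane-permeability phenotypes are per cents of healthy-nucleus cells. Cells were gated by CellPathfinder machine learning into Hoechst high-intensity objects or normal cells, normal cells into healthy, pyknosed or fragmented nuclei, and pyknosed cells into mitotic or apoptotic. Before that, live cells stained at seeding with Hoechst33342, BioTracker Green Microtubule Cytoskeleton Dye, MitoTracker Red and Annexin V Alexa Fluor 680 were imaged on a CQ1 microscope at 37°C and 5% CO2 after compound addition.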
# [1] = 12 h, 1 µM, compound concentration 1 uM, replicate 1
# [2] = 12 h, 1 µM, compound concentration 1 uM, replicate 2
# [3] = 12 h, 10 µM, compound concentration 10 uM, replicate 1
# [4] = 12 h, 10 µM, compound concentration 10 uM, replicate 2
# [5] = 24 h, 1 µM, compound concentration 1 uM, replicate 1
# [6] = 24 h, 1 µM, compound concentration 1 uM, replicate 2
# [7] = 24 h, 10 µM, compound concentration 10 uM, replicate 1
# [8] = 24 h, 10 µM, compound concentration 10 uM, replicate 2
# [9] = 48 h, 1 µM, compound concentration 1 uM, replicate 1
# [10] = 48 h, 1 µM, compound concentration 1 uM, replicate 2
# [11] = 48 h, 10 µM, compound concentration 10 uM, replicate 1
# [12] = 48 h, 10 µM, compound concentration 10 uM, replicate 2
smiles,measurement,setting,value
COc1cc2ncn(-c3cc(OCc4ccccc4C(F)(F)F)c(C(N)=O)s3)c2cc1OC [GW843682X],Population Apoptotic (%),[1],54%
same,Population Fragmented Nuclei (%),[1],15%
same,Population Healthy Nuclei (%),[1],78%
same,Population Hoechst High Intensity Objects (%),[1],7%
same,Population Membrane Permeable-Phenotype (%),[1],12%
same,Population Mitochondria Different-Phenotype (%),[1],17%
same,Population Mitotic Cells (%),[1],45%
same,Population Normal (%),[1],92%
same,Population Pyknosed Nuclei (%),[1],6%
same,Population Tubulin-Different-Phenotype (%),[1],28%
same,Total Cell Count,[1],170
same,Population Apoptotic (%),[2],50%
same,Population Fragmented Nuclei (%),[2],9%
same,Population Healthy Nuclei (%),[2],80%
same,Population Hoechst High Intensity Objects (%),[2],10%
same,Population Mitochondria Different-Phenotype (%),[2],10%
same,Population Mitotic Cells (%),[2],50%
same,Population Normal (%),[2],89%
same,Population Pyknosed Nuclei (%),[2],9%
same,Population Tubulin-Different-Phenotype (%),[2],20%
same,Total Cell Count,[2],83
same,Population Apoptotic (%),[3],54%
same,Population Fragmented Nuclei (%),[3],12%
same,Population Healthy Nuclei (%),[3],71%
same,Population Hoechst High Intensity Objects (%),[3],13%
same,Population Membrane Permeable-Phenotype (%),[3],28%
same,Population Mitochondria Different-Phenotype (%),[3],83%
same,Population Mitotic Cells (%),[3],45%
same,Population Normal (%),[3],86%
same,Population Pyknosed Nuclei (%),[3],15%
same,Population Tubulin-Different-Phenotype (%),[3],97%
same,Total Cell Count,[3],185
same,Population Apoptotic (%),[4],50%
same,Population Fragmented Nuclei (%),[4],13%
same,Population Healthy Nuclei (%),[4],75%
same,Population Hoechst High Intensity Objects (%),[4],6%
same,Population Membrane Permeable-Phenotype (%),[4],25%
same,Population Mitochondria Different-Phenotype (%),[4],88%
same,Population Mitotic Cells (%),[4],50%
same,Population Normal (%),[4],93%
same,Population Pyknosed Nuclei (%),[4],11%
same,Population Tubulin-Different-Phenotype (%),[4],98%
same,Total Cell Count,[4],68
same,Population Apoptotic (%),[5],62%
same,Population Fragmented Nuclei (%),[5],14%
same,Population Healthy Nuclei (%),[5],76%
same,Population Hoechst High Intensity Objects (%),[5],3%
same,Population Mitochondria Different-Phenotype (%),[5],22%
same,Population Mitotic Cells (%),[5],37%
same,Population Normal (%),[5],96%
same,Population Pyknosed Nuclei (%),[5],8%
same,Population Tubulin-Different-Phenotype (%),[5],20%
same,Total Cell Count,[5],166
same,Population Apoptotic (%),[6],55%
same,Population Fragmented Nuclei (%),[6],11%
same,Population Healthy Nuclei (%),[6],74%
same,Population Hoechst High Intensity Objects (%),[6],5%
same,Population Membrane Permeable-Phenotype (%),[6],10%
same,Population Mitochondria Different-Phenotype (%),[6],19%
same,Population Mitotic Cells (%),[6],44%
same,Population Normal (%),[6],94%
same,Population Pyknosed Nuclei (%),[6],14%
same,Population Tubulin-Different-Phenotype (%),[6],17%
same,Total Cell Count,[6],85
same,Population Apoptotic (%),[7],51%
same,Population Fragmented Nuclei (%),[7],14%
same,Population Healthy Nuclei (%),[7],66%
same,Population Hoechst High Intensity Objects (%),[7],9%
same,Population Membrane Permeable-Phenotype (%),[7],42%
same,Population Mitochondria Different-Phenotype (%),[7],90%
same,Population Mitotic Cells (%),[7],48%
same,Population Normal (%),[7],90%
same,Population Pyknosed Nuclei (%),[7],18%
same,Population Tubulin-Different-Phenotype (%),[7],98%
same,Total Cell Count,[7],190
same,Population Apoptotic (%),[8],50%
same,Population Fragmented Nuclei (%),[8],13%
same,Population Healthy Nuclei (%),[8],69%
same,Population Membrane Permeable-Phenotype (%),[8],41%
same,Population Mitochondria Different-Phenotype (%),[8],91%
same,Population Mitotic Cells (%),[8],50%
same,Population Pyknosed Nuclei (%),[8],17%
same,Population Tubulin-Different-Phenotype (%),[8],97%
same,Total Cell Count,[8],67
same,Population Apoptotic (%),[9],71%
same,Population Fragmented Nuclei (%),[9],16%
same,Population Healthy Nuclei (%),[9],66%
same,Population Hoechst High Intensity Objects (%),[9],8%
same,Population Membrane Permeable-Phenotype (%),[9],16%
same,Population Mitochondria Different-Phenotype (%),[9],33%
same,Population Mitotic Cells (%),[9],28%
same,Population Normal (%),[9],91%
same,Population Pyknosed Nuclei (%),[9],16%
same,Population Tubulin-Different-Phenotype (%),[9],18%
same,Total Cell Count,[9],160
same,Population Apoptotic (%),[10],62%
same,Population Fragmented Nuclei (%),[10],9%
same,Population Healthy Nuclei (%),[10],79%
same,Population Hoechst High Intensity Objects (%),[10],6%
same,Population Membrane Permeable-Phenotype (%),[10],27%
same,Population Mitochondria Different-Phenotype (%),[10],37%
same,Population Mitotic Cells (%),[10],37%
same,Population Normal (%),[10],93%
same,Population Pyknosed Nuclei (%),[10],10%
same,Population Tubulin-Different-Phenotype (%),[10],34%
same,Total Cell Count,[10],91
same,Population Apoptotic (%),[11],78%
same,Population Fragmented Nuclei (%),[11],17%
same,Population Healthy Nuclei (%),[11],53%
same,Population Hoechst High Intensity Objects (%),[11],9%
same,Population Membrane Permeable-Phenotype (%),[11],71%
same,Population Mitochondria Different-Phenotype (%),[11],93%
same,Population Mitotic Cells (%),[11],21%
same,Population Normal (%),[11],90%
same,Population Pyknosed Nuclei (%),[11],29%
same,Population Tubulin-Different-Phenotype (%),[11],97%
same,Total Cell Count,[11],187
same,Population Apoptotic (%),[12],71%
same,Population Fragmented Nuclei (%),[12],18%
same,Population Healthy Nuclei (%),[12],62%
same,Population Hoechst High Intensity Objects (%),[12],6%
same,Population Membrane Permeable-Phenotype (%),[12],68%
same,Population Mitochondria Different-Phenotype (%),[12],88%
same,Population Mitotic Cells (%),[12],28%
same,Population Normal (%),[12],93%
same,Population Pyknosed Nuclei (%),[12],19%
same,Total Cell Count,[12],78
Cc1ccc2c(c1)c1c(n2CCc2ccc(C)nc2)CCN(C)C1 [LATREPIRDINE],Population Apoptotic (%),[1],53%
same,Population Fragmented Nuclei (%),[1],8%
same,Population Healthy Nuclei (%),[1],81%
same,Population Hoechst High Intensity Objects (%),[1],7%
same,Population Membrane Permeable-Phenotype (%),[1],6%
same,Population Mitochondria Different-Phenotype (%),[1],46%
same,Population Mitotic Cells (%),[1],46%
same,Population Normal (%),[1],92%
same,Population Pyknosed Nuclei (%),[1],9%
same,Population Tubulin-Different-Phenotype (%),[1],42%
same,Total Cell Count,[1],147
same,Population Apoptotic (%),[2],100%
same,Population Fragmented Nuclei (%),[2],27%
same,Population Healthy Nuclei (%),[2],67%
same,Population Hoechst High Intensity Objects (%),[2],16%
same,Population Membrane Permeable-Phenotype (%),[2],5%
same,Population Mitochondria Different-Phenotype (%),[2],27%
same,Population Mitotic Cells (%),[2],0%
same,Population Normal (%),[2],83%
same,Population Pyknosed Nuclei (%),[2],4%
same,Population Tubulin-Different-Phenotype (%),[2],27%
same,Total Cell Count,[2],61
same,Population Apoptotic (%),[3],47%
same,Population Fragmented Nuclei (%),[3],11%
same,Population Healthy Nuclei (%),[3],64%
same,Population Hoechst High Intensity Objects (%),[3],7%
same,Population Membrane Permeable-Phenotype (%),[3],21%
same,Population Mitochondria Different-Phenotype (%),[3],97%
same,Population Mitotic Cells (%),[3],52%
same,Population Normal (%),[3],92%
same,Population Pyknosed Nuclei (%),[3],24%
same,Total Cell Count,[3],142
same,Population Apoptotic (%),[4],88%
same,Population Fragmented Nuclei (%),[4],7%
same,Population Healthy Nuclei (%),[4],65%
same,Population Hoechst High Intensity Objects (%),[4],8%
same,Population Membrane Permeable-Phenotype (%),[4],42%
same,Population Mitochondria Different-Phenotype (%),[4],100%
same,Population Mitotic Cells (%),[4],11%
same,Population Normal (%),[4],91%
same,Population Pyknosed Nuclei (%),[4],26%
same,Population Tubulin-Different-Phenotype (%),[4],100%
same,Total Cell Count,[4],103
same,Population Apoptotic (%),[5],47%
same,Population Fragmented Nuclei (%),[5],6%
same,Population Healthy Nuclei (%),[5],83%
same,Population Hoechst High Intensity Objects (%),[5],3%
same,Population Membrane Permeable-Phenotype (%),[5],4%
same,Population Mitochondria Different-Phenotype (%),[5],38%
same,Population Mitotic Cells (%),[5],52%
same,Population Normal (%),[5],96%
same,Population Pyknosed Nuclei (%),[5],10%
same,Population Tubulin-Different-Phenotype (%),[5],30%
same,Total Cell Count,[5],166
same,Population Apoptotic (%),[6],55%
same,Population Fragmented Nuclei (%),[6],23%
same,Population Healthy Nuclei (%),[6],67%
same,Population Hoechst High Intensity Objects (%),[6],13%
same,Population Membrane Permeable-Phenotype (%),[6],10%
same,Population Mitochondria Different-Phenotype (%),[6],27%
same,Population Mitotic Cells (%),[6],44%
same,Population Normal (%),[6],86%
same,Population Pyknosed Nuclei (%),[6],8%
same,Population Tubulin-Different-Phenotype (%),[6],14%
same,Total Cell Count,[6],74
same,Population Apoptotic (%),[7],71%
same,Population Fragmented Nuclei (%),[7],12%
same,Population Healthy Nuclei (%),[7],54%
same,Population Hoechst High Intensity Objects (%),[7],8%
same,Population Membrane Permeable-Phenotype (%),[7],24%
same,Population Mitochondria Different-Phenotype (%),[7],97%
same,Population Mitotic Cells (%),[7],28%
same,Population Normal (%),[7],91%
same,Population Pyknosed Nuclei (%),[7],33%
same,Population Tubulin-Different-Phenotype (%),[7],100%
same,Total Cell Count,[7],172
same,Population Apoptotic (%),[8],76%
same,Population Fragmented Nuclei (%),[8],4%
same,Population Healthy Nuclei (%),[8],56%
same,Population Hoechst High Intensity Objects (%),[8],4%
same,Population Membrane Permeable-Phenotype (%),[8],56%
same,Population Mitochondria Different-Phenotype (%),[8],100%
same,Population Mitotic Cells (%),[8],24%
same,Population Normal (%),[8],95%
same,Population Pyknosed Nuclei (%),[8],38%
same,Total Cell Count,[8],119
same,Population Apoptotic (%),[9],40%
same,Population Fragmented Nuclei (%),[9],4%
same,Population Healthy Nuclei (%),[9],81%
same,Population Hoechst High Intensity Objects (%),[9],2%
same,Population Membrane Permeable-Phenotype (%),[9],6%
same,Population Mitochondria Different-Phenotype (%),[9],11%
same,Population Mitotic Cells (%),[9],59%
same,Population Normal (%),[9],97%
same,Population Pyknosed Nuclei (%),[9],13%
same,Population Tubulin-Different-Phenotype (%),[9],22%
same,Total Cell Count,[9],150
same,Population Apoptotic (%),[10],60%
same,Population Fragmented Nuclei (%),[10],17%
same,Population Healthy Nuclei (%),[10],75%
same,Population Hoechst High Intensity Objects (%),[10],10%
same,Population Membrane Permeable-Phenotype (%),[10],16%
same,Population Mitochondria Different-Phenotype (%),[10],8%
same,Population Mitotic Cells (%),[10],40%
same,Population Normal (%),[10],89%
same,Population Pyknosed Nuclei (%),[10],7%
same,Population Tubulin-Different-Phenotype (%),[10],10%
same,Total Cell Count,[10],68
same,Population Apoptotic (%),[11],64%
same,Population Fragmented Nuclei (%),[11],14%
same,Population Healthy Nuclei (%),[11],43%
same,Population Hoechst High Intensity Objects (%),[11],6%
same,Population Membrane Permeable-Phenotype (%),[11],28%
same,Population Mitochondria Different-Phenotype (%),[11],90%
same,Population Mitotic Cells (%),[11],35%
same,Population Normal (%),[11],93%
same,Population Pyknosed Nuclei (%),[11],41%
same,Population Tubulin-Different-Phenotype (%),[11],95%
same,Total Cell Count,[11],240
same,Population Apoptotic (%),[12],62%
same,Population Fragmented Nuclei (%),[12],13%
same,Population Healthy Nuclei (%),[12],44%
same,Population Hoechst High Intensity Objects (%),[12],5%
same,Population Membrane Permeable-Phenotype (%),[12],52%
same,Population Mitochondria Different-Phenotype (%),[12],94%
same,Population Mitotic Cells (%),[12],37%
same,Population Normal (%),[12],95%
same,Population Pyknosed Nuclei (%),[12],42%
same,Population Tubulin-Different-Phenotype (%),[12],97%
same,Total Cell Count,[12],156
